Assay [1] concerns the target T1, Nitric oxide synthase, inducible (Mus musculus) (UniProt P29477).
T1 sequence (whole entry): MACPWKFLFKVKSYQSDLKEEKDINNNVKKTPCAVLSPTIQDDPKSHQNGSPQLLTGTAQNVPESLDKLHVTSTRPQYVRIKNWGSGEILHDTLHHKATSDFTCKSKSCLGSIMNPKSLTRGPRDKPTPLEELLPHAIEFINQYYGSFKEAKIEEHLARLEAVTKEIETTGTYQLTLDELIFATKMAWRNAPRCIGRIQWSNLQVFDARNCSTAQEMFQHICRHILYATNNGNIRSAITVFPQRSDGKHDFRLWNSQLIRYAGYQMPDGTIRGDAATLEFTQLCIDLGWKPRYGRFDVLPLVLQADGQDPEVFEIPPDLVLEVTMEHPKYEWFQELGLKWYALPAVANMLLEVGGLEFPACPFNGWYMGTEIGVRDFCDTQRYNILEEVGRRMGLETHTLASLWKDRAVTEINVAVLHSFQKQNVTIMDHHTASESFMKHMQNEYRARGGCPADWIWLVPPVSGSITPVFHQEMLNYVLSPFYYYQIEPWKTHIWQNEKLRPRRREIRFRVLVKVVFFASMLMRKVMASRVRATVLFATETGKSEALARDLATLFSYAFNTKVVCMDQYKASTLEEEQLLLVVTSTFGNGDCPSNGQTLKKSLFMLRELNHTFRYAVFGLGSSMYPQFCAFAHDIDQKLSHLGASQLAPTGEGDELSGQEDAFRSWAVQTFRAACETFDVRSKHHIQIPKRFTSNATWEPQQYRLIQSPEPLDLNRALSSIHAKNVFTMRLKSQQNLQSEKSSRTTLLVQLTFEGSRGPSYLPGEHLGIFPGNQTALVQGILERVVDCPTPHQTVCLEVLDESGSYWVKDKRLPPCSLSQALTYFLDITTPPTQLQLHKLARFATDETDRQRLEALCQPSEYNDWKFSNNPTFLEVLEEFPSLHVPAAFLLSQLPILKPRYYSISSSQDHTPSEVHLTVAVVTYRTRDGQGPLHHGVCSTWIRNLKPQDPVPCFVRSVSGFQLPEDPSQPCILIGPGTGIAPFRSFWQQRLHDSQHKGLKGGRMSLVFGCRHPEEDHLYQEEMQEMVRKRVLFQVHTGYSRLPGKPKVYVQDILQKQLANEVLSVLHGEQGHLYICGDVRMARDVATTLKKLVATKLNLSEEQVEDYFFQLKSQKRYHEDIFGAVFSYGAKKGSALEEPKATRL
Description: Nitric oxide (NO) formation during oxidation of NADPH and O2, catalyzed by NOS II detected spectrophotometrically using hemoglobin assay. The class given is functional. An outline of the steps: (§1)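 Purified recombinant NOS II (E. coli) at 20-30 nM was run at 37 °C in 50 mM HEPES pH 7.4 with 1 mM NADPH, 100 μM BH4, 5 mM DTT, 100 U/mL SOD, 100 U/mL catalase, 12-15 μM oxyhemoglobin and 500 μM substrate, against a buffer reference. The initial rate was followed at 401 nm (ε 34 mM⁻¹ cm⁻¹), or at 577 nm for strongly absorbing compounds (ε 14.5). Values are means ± SD of three to eight experiments.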

Assay [2] addresses T1, Nitric oxide synthase, inducible (Mus musculus). Description: (§2) Kinetic constant for NO formation during transformation of oxyhemoglobin to methemoglobin using NADPH and molecular Oxygen in the presence of (NOS II). The assay is classed as functional. An outline of the steps:
(§3)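 Recombinant NOS II (E. coli-expressed, purified) assayed at 37 °C in 50 mM HEPES pH 7.4 with 1 mM NADPH, 100 μM BH4, 5 mM DTT, SOD and catalase (100 U/mL each), and 12-15 μM oxyhemoglobin. Substrate was varied from 5 μM to 2.5 mM. Enzyme level was set to keep oxyhemoglobin conversion below 30%. Kinetic constants come from the initial methemoglobin formation rate at 401 nm; three to four experiments.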

Assay [3] addresses T2, Nitric oxide synthase 3 (Mus musculus) (UniProt P70313).
T2 sequence (whole entry): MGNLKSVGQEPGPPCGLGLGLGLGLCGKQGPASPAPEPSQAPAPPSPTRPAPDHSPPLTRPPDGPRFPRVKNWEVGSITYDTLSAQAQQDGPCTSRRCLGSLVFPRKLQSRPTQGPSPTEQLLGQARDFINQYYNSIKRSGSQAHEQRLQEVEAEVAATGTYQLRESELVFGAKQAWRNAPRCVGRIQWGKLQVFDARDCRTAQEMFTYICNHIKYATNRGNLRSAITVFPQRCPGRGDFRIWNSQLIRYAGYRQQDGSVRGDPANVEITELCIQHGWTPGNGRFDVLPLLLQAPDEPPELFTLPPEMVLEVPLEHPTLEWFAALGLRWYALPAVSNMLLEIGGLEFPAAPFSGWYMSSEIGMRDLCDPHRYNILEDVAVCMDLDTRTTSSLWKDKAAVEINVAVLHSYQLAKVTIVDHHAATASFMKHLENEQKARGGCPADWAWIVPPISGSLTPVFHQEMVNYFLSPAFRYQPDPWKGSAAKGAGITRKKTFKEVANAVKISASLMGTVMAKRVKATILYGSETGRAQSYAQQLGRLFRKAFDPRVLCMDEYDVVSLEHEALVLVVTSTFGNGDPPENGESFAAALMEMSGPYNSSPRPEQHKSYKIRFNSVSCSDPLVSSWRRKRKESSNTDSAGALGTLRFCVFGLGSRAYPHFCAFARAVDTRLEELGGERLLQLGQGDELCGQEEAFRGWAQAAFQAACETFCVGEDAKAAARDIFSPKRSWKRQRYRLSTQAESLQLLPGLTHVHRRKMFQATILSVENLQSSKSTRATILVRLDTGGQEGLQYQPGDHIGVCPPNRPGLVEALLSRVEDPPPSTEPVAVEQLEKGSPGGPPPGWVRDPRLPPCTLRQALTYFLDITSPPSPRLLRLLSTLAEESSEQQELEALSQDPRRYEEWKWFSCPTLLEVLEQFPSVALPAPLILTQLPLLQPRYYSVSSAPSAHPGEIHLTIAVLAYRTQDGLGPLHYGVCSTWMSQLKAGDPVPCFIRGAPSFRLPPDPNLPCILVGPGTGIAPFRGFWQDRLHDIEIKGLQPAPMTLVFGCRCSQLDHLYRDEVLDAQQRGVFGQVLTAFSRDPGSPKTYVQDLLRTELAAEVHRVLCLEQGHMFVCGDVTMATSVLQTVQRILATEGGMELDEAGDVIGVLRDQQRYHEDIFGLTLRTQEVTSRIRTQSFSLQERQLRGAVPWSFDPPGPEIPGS
Description: Nitric oxide (NO) formation during oxidation of NADPH and O2, catalyzed by NOS III was detected spectrophotometrically using hemoglobin assay. The class given is functional. An outline of the steps:
(§4)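 Hemoglobin assay with purified recombinant NOS I (rat brain, expressed in S. cerevisiae) or NOS III (E. coli), at 37 °C in 50 mM HEPES pH 7.4. The mix held 1 mM NADPH, 100 μM BH4, 5 mM DTT, SOD/catalase, oxyhemoglobin, 1 mM CaCl2, 10 μg/mL CaM and 500 μM substrate. Methemoglobin formation was read at 401 nm. Activity is given as percent of that with 500 μM NOHA, from three to five experiments.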

Assay [4] addresses Nitric oxide synthase 1 (Rattus norvegicus) (UniProt P29476). Description: Nitric oxide (NO) formation during oxidation of NADPH and O2, catalyzed by NOS I was detected spectrophotometrically using hemoglobin assay. The assay is classed as functional. In short, it runs like this:
as §4

Assay [5] concerns the target T1, Nitric oxide synthase, inducible (Mus musculus). Description: Nitric oxide (NO) formation during oxidation by NADPH and O2, catalyzed by NOS II was detected spectrophotometrically using hemoglobin assay. The assay is classed as functional. An outline of the steps:
as §1

Assay [6] shares this target. The description is as §2. An outline of the steps: as §3
Assay [7] has the same target. Description: Nitric oxide (NO) formation during oxidation of NADPH and O2, catalyzed by NOS II was detected spectrophotometrically using hemoglobin assay. The assay is classed as functional. In short, it runs like this:
as §1

A value given as a limit tells only on which side of the number the result lay.

Chain of Nitric oxide synthase 1 (Rattus norvegicus) (P29476 whole entry): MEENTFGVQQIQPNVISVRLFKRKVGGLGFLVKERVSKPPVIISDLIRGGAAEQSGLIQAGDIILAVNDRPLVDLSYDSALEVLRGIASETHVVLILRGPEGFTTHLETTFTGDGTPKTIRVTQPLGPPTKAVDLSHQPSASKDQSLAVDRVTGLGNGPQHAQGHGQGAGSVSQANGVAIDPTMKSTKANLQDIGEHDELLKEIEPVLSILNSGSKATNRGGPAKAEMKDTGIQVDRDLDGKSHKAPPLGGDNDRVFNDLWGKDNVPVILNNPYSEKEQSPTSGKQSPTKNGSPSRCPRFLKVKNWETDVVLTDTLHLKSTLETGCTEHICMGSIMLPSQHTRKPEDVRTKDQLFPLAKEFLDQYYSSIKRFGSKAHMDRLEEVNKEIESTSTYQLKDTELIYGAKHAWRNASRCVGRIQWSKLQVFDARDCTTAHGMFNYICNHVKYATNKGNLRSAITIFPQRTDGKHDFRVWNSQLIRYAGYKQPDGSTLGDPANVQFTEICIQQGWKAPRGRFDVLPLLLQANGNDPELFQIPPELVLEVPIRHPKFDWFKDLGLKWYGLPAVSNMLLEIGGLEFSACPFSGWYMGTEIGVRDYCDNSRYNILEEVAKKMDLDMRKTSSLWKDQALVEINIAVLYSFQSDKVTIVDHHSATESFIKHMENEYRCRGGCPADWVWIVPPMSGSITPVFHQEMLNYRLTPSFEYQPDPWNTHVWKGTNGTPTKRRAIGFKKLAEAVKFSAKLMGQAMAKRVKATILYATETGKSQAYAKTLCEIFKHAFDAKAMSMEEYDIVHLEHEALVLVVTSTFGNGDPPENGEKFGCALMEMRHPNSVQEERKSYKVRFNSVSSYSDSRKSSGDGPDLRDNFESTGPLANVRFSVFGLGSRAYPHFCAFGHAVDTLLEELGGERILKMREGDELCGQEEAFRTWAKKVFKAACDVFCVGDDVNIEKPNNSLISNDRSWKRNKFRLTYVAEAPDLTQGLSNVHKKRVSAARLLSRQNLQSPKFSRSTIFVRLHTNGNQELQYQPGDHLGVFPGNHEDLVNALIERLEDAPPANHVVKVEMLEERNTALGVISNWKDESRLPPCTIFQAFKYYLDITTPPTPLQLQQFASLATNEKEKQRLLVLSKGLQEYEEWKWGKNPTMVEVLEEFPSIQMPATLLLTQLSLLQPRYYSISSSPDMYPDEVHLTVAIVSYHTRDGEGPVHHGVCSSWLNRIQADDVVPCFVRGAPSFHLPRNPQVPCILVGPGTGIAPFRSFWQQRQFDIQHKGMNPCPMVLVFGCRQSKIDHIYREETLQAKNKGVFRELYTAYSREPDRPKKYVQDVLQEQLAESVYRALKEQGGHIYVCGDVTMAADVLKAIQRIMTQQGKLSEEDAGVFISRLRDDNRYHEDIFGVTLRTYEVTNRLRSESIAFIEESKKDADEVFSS

In the case of `O/N=C/c1ccc(Cl)cc1`, the NOHA in assay [1] was < 0.2%. On to `COc1ccc(NC(=N)NO)cc1`, for which, in assay [2], the k cat came out at 2.42 s⁻¹. Also, the NOHA is 8% in assay [1], < 0.2% in assay [3] and 3.5% in assay [4]. For `CC(C)(C)c1ccc(NC(=N)NO)cc1`, the NOHA in assay [5] was < 0.2%. For the compound `COc1ccc(C(=N)NO)cc1`, the NOHA in assay [1] was < 0.2%. Consider `N=C(NO)Nc1ccc(Cl)cc1`, for which, in assay [6], the k cat is 1.63 s⁻¹. Further, the NOHA in assay [1] is 13%; in assay [3], < 0.2%; in assay [4] it was < 0.2%.

As for `COc1ccc(/C(C)=N/O)cc1`, the NOHA in assay [1] was < 0.2%. Turning to `N/C(=N/c1ccc(F)cc1)NO`, the k cat in assay [2] stood at 5.83 s⁻¹. Besides, the NOHA is 41% in assay [1], < 0.2% in assay [3] and 4.5% in assay [4]. As to `N/C(=N/c1ccsc1)NO`, the k cat in assay [2] is 0.667 s⁻¹. Further, the NOHA in assay [1] stood at 9.5%. Consider `N=C(NO)Nc1ccccc1`, for which the k cat in assay [2] amounted to 2.17 s⁻¹. The NOHA in assay [1] is 20%; in assay [3] it was < 0.2%; in assay [4], 1.5%. In the case of `N/C(=N/c1ccc(O)cc1)NO`, the k cat in assay [2] was 1.83 s⁻¹. The NOHA is 16.5% in assay [1], < 0.2% in assay [3] and 8.5% in assay [4]. With `COc1ccccc1/N=C(/N)NO`, the NOHA in assay [1] worked out at 5%. As for `N=C(NO)NCc1ccccc1`, the NOHA in assay [1] is 15%. With `CC(C(=O)O)c1ccc(NC(=N)NO)cc1` (stereo not given), the NOHA in assay [1] was < 0.2%.

As to `N/C(=N/c1cccc(C(F)(F)F)c1)NO`, in assay [1], the NOHA was determined as 2.5%. For the compound `N/C(=N/c1cccc(Cl)c1)NO`, in assay [1], the NOHA is 5%. On the same count and under the same terms, in the case of `ON=C(Nc1ccccc1)Nc1ccccc1` it was < 0.2%; in that of `COc1ccc(N/C(C)=N/O)cc1`, < 0.2%; in that of `N/C(=N/c1ccc(OCC(=O)O)cc1)NO`, < 0.2%. Turning to `Cc1ccc(NC(=N)NO)cc1`, the k cat in assay [2] is 4.92 s⁻¹. The NOHA in assay [1] was 17.5%; in assay [3], < 0.2%; in assay [4] it was < 0.2%. `N/C(=N/c1ccc(N)cc1)NO`: the NOHA was 8% in assay [1], < 0.2% in assay [3] and 4.5% in assay [4]. `N=C(NO)Nc1cccc(CN)c1` returned an NOHA in assay [1] of 1.5%. In assay [1], `N/C(=N/c1ccccc1Cl)NO` came in with an NOHA of 5%. Same read-out and setting: then `N/C(=N/c1ccc(Br)cc1)NO`, with 7.5%. `N/C(=N/c1cccc(N)c1)NO`: the results for the NOHA in assay [1], in assay [3] and in assay [4] were 3.5%, 6.5% and 2.5%, respectively. In assay [1], `N/C(=N\O)NCCc1ccccc1` came in with an NOHA of 6%. On to `COc1ccc(/C=N/O)cc1`, for which the NOHA in assay [1] was < 0.2%. With `C/C(=N/c1ccc(Cl)cc1)NO`, the NOHA in assay [1] was < 0.2%.

`N/C(=N\O)c1ccccc1`: the NOHA in assay [1] was < 0.2%. Still for that read-out and setting: in the case of `N/C(=N/c1ccc(CC(=O)O)cc1)NO` it was < 0.2%; in that of `N/C(=N\O)c1ccc(Cl)cc1`, < 0.2%. Regarding `N/C(=N/c1cccc(CO)c1)NO`, the NOHA in assay [1] is 6%; in assay [3], < 0.2%; in assay [4], < 0.2%.

As for `N/C(=N/CCCC(N)C(=O)O)NO` (stereo not given), in assay [2], the k cat came to 7.08 s⁻¹. Further, the Activity (nM (nM of NOS)) in assay [7] was found to be 425; in assay [3] it was 65; in assay [4], 130. `N/C(=N/c1ccc(C(F)(F)F)cc1)NO` yielded an NOHA in assay [1] of 0.5%. In assay [1], `N/C(=N/c1ccc2c[nH]nc2c1)NO` registered an NOHA of 2.5%. In assay [1], `N/C(=N/c1ccc([N+](=O)[O-])cc1)NO` had an NOHA of 2%.

As to `N/C(=N\O)N1CCc2ccccc2C1`, in assay [1], the NOHA is < 0.2%. As for `C/C(=N\O)c1ccc(Cl)cc1`, the NOHA in assay [1] is < 0.2%.

Source of the values: ChEMBL document CHEMBL1135725, “N-Aryl N'-hydroxyguanidines, a new class of NO-donors after selective oxidation by nitric oxide synthases: structure-activity relationship” (J Med Chem, 2002).
